Values after ≈ are worked out from the molar mass of the structure shown.

Assay [1] relates to Mycobacterium tuberculosis. Description: Antimycobacterial activity against Mycobacterium tuberculosis H37Rv assessed as growth inhibition […] by Lowenstein-Jensen agar dilution method. The class given is functional. The procedure, abridged: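 Test compounds dissolved in DMSO and added to liquid Lowenstein-Jensen medium at 25, 12.5, 6.25, 3.12 and 1.56 dilutions. Medium sterilised by inspissation, then tubes held 37 °C for 24 h. H37Rv (harvested into 0.85% saline) streaked at 5 × 10⁴ bacilli/tube and incubated at 37 °C. Growth checked at 12, 22 and 28 days against medium-only controls. MIC taken as no colonies or <20 colonies.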
For orientation: In agar dilution, organisms are placed on agar that contains the substance at set levels.

Assay [2] has as its system Mycobacterium tuberculosis. Nature of the assay: Antimycobacterial activity against Mycobacterium tuberculosis H37Rv assessed as growth inhibition at 6.25 ug/ml measured within 10 days by BACTEC MGIT method. The assay is classed as functional. The conditions noted are these: 240 h. The procedure, abridged:
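Primary single-concentration screen at 6.25 in MGIT tubes containing modified Middlebrook 7H9 broth. H37Rv inoculum was 10⁴–10⁷ CFU/mL, […]. Incubated at 37 °C in the BACTEC MGIT instrument until positive, read daily from day 2. Fluorescence was judged under UV beside positive control and uninoculated tubes. Result scored as % inhibition.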

In the next assay the test system is Vero. Description: Cytotoxicity against African green monkey Vero cells assessed as cell viability after 72 hrs by MTT assay. The class given is cell-based. The conditions noted are these: Chlorocebus sabaeus.

In general, MIC99 refers to the lowest concentration that inhibits either 99% of growth or 99% of the strains tested, depending on the study. As for `CN1CCN(c2nc(Oc3ccc(C#N)cc3)nc(-c3ccc(N4C(=O)CSC4c4ccc(Cl)cc4)cc3)n2)CC1` (configuration not stated), in assay [1], the MIC99 was 62.5 µg/mL (≈ 107 µM).
As usually defined, the inhibition is the share of the control response that was lost under treatment. Usually IC50 stands for the concentration needed to halve the response being measured. For the compound `CN1CCN(c2nc(Oc3ccc(C#N)cn3)nc(-c3ccc(N4C(=O)CSC4c4ccc(F)cc4)cc3)n2)CC1` (configuration not stated), the inhibition at 6.25 µg/mL in assay [2] stood at 99%. Besides, the MIC99 in assay [1] was determined as 6.25 µg/mL (≈ 11 µM). For the same compound, the IC50 with Vero was more than 62.5 µg/mL.
The like results for `COc1ccc(C2SCC(=O)N2c2ccc(-c3nc(Oc4ccc(C#N)cn4)nc(N4CCN(C)CC4)n3)cc2)cc1` (configuration not stated) were, in that order, 99%, 6.25 µg/mL (≈ 10.8 µM) and more than 62.5 µg/mL.
Take `CN1CCN(c2nc(Oc3ccc(C#N)cc3)nc(-c3ccc(N4C(=O)CSC4c4ccc(Br)cc4)cc3)n2)CC1` (configuration not stated): the MIC99 in assay [1] was determined as 25 µg/mL (≈ 39.8 µM). Also, the IC50 in the assay with Vero is more than 62.5 µg/mL.
Regarding `CN1CCN(c2nc(Oc3ccc(C#N)cc3)nc(-c3ccc(N4C(=O)CSC4c4ccc(F)cc4)cc3)n2)CC1` (configuration not stated), the MIC99 in assay [1] turned out to be 100 µg/mL (≈ 176 µM).
Regarding `CN1CCN(c2nc(Oc3ccc(C#N)cn3)nc(-c3ccc(N4C(=O)CSC4c4ccc(O)cc4)cc3)n2)CC1` (configuration not stated), the inhibition at 6.25 µg/mL in assay [2] stood at 99%. Also, in assay [1], the MIC99 stood at 3.12 µg/mL (≈ 5.51 µM). Further, in the assay with Vero, the IC50 was more than 62.5 µg/mL.
Regarding `CN1CCN(c2nc(Oc3ccc(C#N)cc3)nc(-c3ccc(N4C(=O)CSC4c4ccccc4)cc3)n2)CC1` (configuration not stated), the MIC99 in assay [1] was determined as 200 µg/mL (≈ 364 µM).
For `COc1ccc(C2SCC(=O)N2c2ccc(-c3nc(Oc4ccc(C#N)cc4)nc(N4CCN(C)CC4)n3)cc2)cc1` (configuration not stated), the MIC99 in assay [1] was 25 µg/mL (≈ 43.1 µM). Further, the IC50 in the assay on Vero is more than 62.5 µg/mL.
With `CN1CCN(c2nc(Oc3ccc(C#N)cn3)nc(-c3ccc(N4C(=O)CSC4c4ccccc4)cc3)n2)CC1` (configuration not stated), in assay [1], the MIC99 was determined as 125 µg/mL (≈ 227 µM).
Same read-out and setting: as for `CN1CCN(c2nc(Oc3ccc(C#N)cn3)nc(-c3ccc(N4C(=O)CSC4c4ccc(Br)cc4)cc3)n2)CC1` (configuration not stated), the figure is 62.5 µg/mL (≈ 99.3 µM).
The same measure, in the same setting: as for `CN1CCN(c2nc(Oc3ccc(C#N)cn3)nc(-c3ccc(N4C(=O)CSC4c4ccc([N+](=O)[O-])cc4)cc3)n2)CC1` (configuration not stated), the figure is 100 µg/mL (≈ 168 µM).
For the compound `CN1CCN(c2nc(Oc3ccc(C#N)cc3)nc(-c3ccc(N4C(=O)CSC4c4ccc(O)cc4)cc3)n2)CC1` (configuration not stated), the inhibition at 6.25 µg/mL in assay [2] worked out at 99%. The MIC99 in assay [1] was determined as 12.5 µg/mL (≈ 22.1 µM). Besides, the half-inhibitory concentration (IC50) in the assay on Vero was more than 62.5 µg/mL.
As for `CN1CCN(c2nc(Oc3ccc(C#N)cn3)nc(-c3ccc(N4C(=O)CSC4c4ccc(Cl)cc4)cc3)n2)CC1` (configuration not stated), the MIC99 in assay [1] was 100 µg/mL (≈ 171 µM).
As to `CO[C@H]1/C=C/O[C@@]2(C)Oc3c(C)c(O)c4c(O)c(c(/C=N/N5CCN(C)CC5)c(O)c4c3C2=O)NC(=O)/C(C)=C\C=C\[C@H](C)[C@H](O)[C@@H](C)[C@@H](O)[C@@H](C)[C@H](OC(C)=O)[C@@H]1C` [RIFAMPIN], the MIC99 in assay [1] stood at 0.25 µg/mL (≈ 0.304 µM). Besides, the IC50 in the assay on Vero was more than 62.5 µg/mL.
With `CN1CCN(c2nc(Oc3ccc(C#N)cc3)nc(-c3ccc(N4C(=O)CSC4c4ccc([N+](=O)[O-])cc4)cc3)n2)CC1` (configuration not stated), the MIC99 in assay [1] was 100 µg/mL (≈ 168 µM).
For `CC[C@@H](CO)NCCN[C@@H](CC)CO` [ETHAMBUTOL], the MIC99 in assay [1] stood at 3.12 µg/mL (≈ 15.3 µM). For the same compound, the IC50 in the assay with Vero was more than 62.5 µg/mL.
On the same counts, the results for `NNC(=O)c1ccncc1` [ISONIAZID] are 0.2 µg/mL (≈ 1.46 µM) and more than 62.5 µg/mL.
On the same counts, the results for `NC(=O)c1cnccn1` [PYRAZINAMIDE] are 6.25 µg/mL (≈ 50.8 µM) and more than 62.5 µg/mL.

Values taken from ChEMBL document CHEMBL3232709, “Facile synthesis of benzonitrile/nicotinonitrile based s-triazines as new potential antimycobacterial agents” (Eur J Med Chem, 2014).
